Test results published in ChEMBL document CHEMBL5329156, “Discovery and development of novel substituted monohydrazides as potent antifungal agents” (RSC Med Chem, 2023).
Converted amounts (≈) assume the structure as drawn.

How the values were obtained:
Format in all cases: functional
Candida albicans [1] = assay: Antifungal activity against Candida albicans ATCC 10231 assessed as fungal growth inhibition by double dilution method
Method in brief: (§1)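 Broth microdilution after CLSI M27-A3/M38-A2 with minor changes. Single colony grown overnight in YPD at 35 °C, 200 rpm. Compound final range 0.06-31.3 µg/mL; incubated 48 h at 35 °C.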

Candida albicans [2] = assay: Antifungal activity against Candida albicans ATCC 64124 assessed as fungal growth inhibition by double dilution method
Method in brief: (§2)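 Broth microdilution after CLSI M27-A3/M38-A2 with minor modifications. A single colony was grown overnight in YPD at 35 °C with shaking at 200 rpm. Cells were mixed 1:1 with compound (final 0.06-31.3 µg/mL, from DMSO stocks) and incubated 48 h at 35 °C.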

Candida albicans [3] = assay: Antifungal activity against itraconazole/fluconazole susceptible Candida albicans ATCC MYA-2876 assessed as fungal growth inhibition by double dilution method; method in brief: as §2
Candida albicans [4] = assay: Antifungal activity against itraconazole/fluconazole resistant Candida albicans ATCC 90819 assessed as fungal growth inhibition by double dilution method; method in brief: as §2
Candida albicans [5] = assay: Antifungal activity against itraconazole/fluconazole susceptible Candida albicans ATCC MYA-2310 assessed as fungal growth inhibition by double dilution method; method in brief: as §2
Candida albicans [6] = assay: Antifungal activity against itraconazole/fluconazole resistant Candida albicans ATCC MYA-1237 assessed as fungal growth inhibition by double dilution method; method in brief: as §2
Candida albicans [7] = assay: Antifungal activity against itraconazole/fluconazole resistant Candida albicans ATCC MYA-1003 assessed as fungal growth inhibition by double dilution method; method in brief: as §2
Nakaseomyces glabratus [8] = assay: Antifungal activity against Candida glabrata ATCC 2001 assessed as fungal growth inhibition by double dilution method; method in brief: as §1
Pichia kudriavzevii [9] = assay: Antifungal activity against Pichia kudriavzevii ATCC 6258 assessed as fungal growth inhibition by double dilution method; method in brief: as §1
Nakaseomyces glabratus [10] = assay: Antifungal activity against Candida glabrata ATCC 22019 assessed as fungal growth inhibition by double dilution method; method in brief: as §1
[Candida] auris [11] = Antifungal activity against Candida auris AR Bank # 0384 assessed as fungal growth inhibition by double dilution method; details: Candidozyma auris; method in brief: as §1
[Candida] auris [12] = Antifungal activity against Candida auris AR Bank # 0390 assessed as fungal growth inhibition by double dilution method; details: Candidozyma auris; method in brief: as §1
Cryptococcus neoformans = assay: Antifungal activity against Cryptococcus neoformans ATCC MYA-895 assessed as fungal growth inhibition by double dilution method; method in brief: as §1
Aspergillus terreus = assay: Antifungal activity against Aspergillus terreus ATCC MYA-3633 assessed as fungal growth inhibition by double dilution method
Aspergillus fumigatus [13] = assay: Antifungal activity against Aspergillus fumigatus NRRL 163 assessed as fungal growth inhibition by double dilution method
Aspergillus flavus = assay: Antifungal activity against Aspergillus flavus ATCC MYA-3631 assessed as fungal growth inhibition by double dilution method
Aspergillus nidulans = assay: Antifungal activity against Aspergillus nidulans ATCC 38163 assessed as fungal growth inhibition by double dilution method
Aspergillus fumigatus [14] = assay: Antifungal activity against Aspergillus fumigatus NRRL 5109 assessed as fungal growth inhibition by double dilution method
Aspergillus fumigatus [15] = assay: Antifungal activity against Aspergillus fumigatus NRRL 6113 assessed as fungal growth inhibition by double dilution method
[Candida] auris [16] = Antifungal activity against Candida auris AR Bank # 381 assessed as fungal growth inhibition by double dilution method; details: Candidozyma auris; method in brief: as §1
[Candida] auris [17] = Antifungal activity against Candida auris AR Bank # 382 assessed as fungal growth inhibition by double dilution method; details: Candidozyma auris; method in brief: as §1
[Candida] auris [18] = Antifungal activity against Candida auris AR Bank # 383 assessed as fungal growth inhibition by double dilution method; details: Candidozyma auris; method in brief: as §1
[Candida] auris [19] = Antifungal activity against Candida auris AR Bank # 384 assessed as fungal growth inhibition by double dilution method; details: Candidozyma auris; method in brief: as §1
[Candida] auris [20] = Antifungal activity against Candida auris AR Bank # 385 assessed as fungal growth inhibition by double dilution method; details: Candidozyma auris; method in brief: as §1
[Candida] auris [21] = Antifungal activity against Candida auris AR Bank # 386 assessed as fungal growth inhibition by double dilution method; details: Candidozyma auris; method in brief: as §1
[Candida] auris [22] = Antifungal activity against Candida auris AR Bank # 387 assessed as fungal growth inhibition by double dilution method; details: Candidozyma auris; method in brief: as §1
[Candida] auris [23] = Antifungal activity against Candida auris AR Bank # 388 assessed as fungal growth inhibition by double dilution method; details: Candidozyma auris; method in brief: as §1
[Candida] auris [24] = Antifungal activity against Candida auris AR Bank # 389 assessed as fungal growth inhibition by double dilution method; details: Candidozyma auris; method in brief: as §1
[Candida] auris [25] = Antifungal activity against Candida auris AR Bank # 390 assessed as fungal growth inhibition by double dilution method; details: Candidozyma auris; method in brief: as §1
Candida duobushaemulonii [26] = assay: Antifungal activity against Candida duobushaemulonii AR Bank # 391 assessed as fungal growth inhibition by double dilution method; details: Candidozyma duobushaemuli; method in brief: as §1
Candida duobushaemulonii [27] = assay: Antifungal activity against Candida duobushaemulonii AR Bank # 392 assessed as fungal growth inhibition by double dilution method; details: Candidozyma duobushaemuli; method in brief: as §1
[Candida] haemuloni [28] = Antifungal activity against Candida haemulonii AR Bank # 393 assessed as fungal growth inhibition by double dilution method; details: Candidozyma haemuli; method in brief: as §1
Candida duobushaemulonii [29] = assay: Antifungal activity against Candida duobushaemulonii AR Bank # 394 assessed as fungal growth inhibition by double dilution method; details: Candidozyma duobushaemuli; method in brief: as §1
[Candida] haemuloni [30] = Antifungal activity against Candida haemulonii AR Bank # 395 assessed as fungal growth inhibition by double dilution method; details: Candidozyma haemuli; method in brief: as §1
Kodamaea ohmeri = assay: Antifungal activity against Kodamaea ohmeri AR Bank # 396 assessed as fungal growth inhibition by double dilution method; method in brief: as §1
Pichia kudriavzevii [31] = assay: Antifungal activity against Pichia kudriavzevii AR Bank # 397 assessed as fungal growth inhibition by double dilution method; method in brief: as §1
Clavispora lusitaniae = assay: Antifungal activity against Clavispora lusitaniae AR Bank # 398 assessed as fungal growth inhibition by double dilution method; method in brief: as §1
Saccharomyces cerevisiae [32] = assay: Antifungal activity against Saccharomyces cerevisiae AR Bank # 399 assessed as fungal growth inhibition by double dilution method; method in brief: as §1
Saccharomyces cerevisiae [33] = assay: Antifungal activity against Saccharomyces cerevisiae AR Bank # 400 assessed as fungal growth inhibition by double dilution method; method in brief: as §1

O=C(NNc1cccc(F)c1)c1ncc(F)cc1F
MIC (Candida albicans [1]): 0.24 µg/mL (≈ 0.898 µM) | MIC (Candida albicans [2]): 0.98 µg/mL (≈ 3.67 µM) | MIC (Candida albicans [3]): 1.95 µg/mL (≈ 7.3 µM) | MIC (Candida albicans [4]): 3.9 µg/mL (≈ 14.6 µM) | MIC (Candida albicans [5]): 1.95 µg/mL (≈ 7.3 µM) | MIC (Candida albicans [6]): 3.9 µg/mL (≈ 14.6 µM) | MIC (Candida albicans [7]): 1.95 µg/mL (≈ 7.3 µM) | MIC (Nakaseomyces glabratus [8]): 31.3 µg/mL (≈ 117 µM) | MIC (Pichia kudriavzevii [9]): 0.24 µg/mL (≈ 0.898 µM) | MIC (Nakaseomyces glabratus [10]): 1.95 µg/mL (≈ 7.3 µM) | MIC ([Candida] auris [11]): 1.95 µg/mL (≈ 7.3 µM) | MIC ([Candida] auris [12]): 1.95 µg/mL (≈ 7.3 µM) | MIC (Cryptococcus neoformans): ≤ 0.06 µg/mL | MIC (Aspergillus terreus): 3.9 µg/mL (≈ 14.6 µM) | MIC (Aspergillus fumigatus [13]): > 31.3 µg/mL | MIC (Aspergillus flavus): > 31.3 µg/mL | MIC (Aspergillus nidulans): 0.98 µg/mL (≈ 3.67 µM) | MIC (Aspergillus fumigatus [14]): > 31.3 µg/mL | MIC (Aspergillus fumigatus [15]): > 31.3 µg/mL

O=C(NNc1cccc(F)c1)c1ccc(F)cc1F
MIC (Candida albicans [1]): 0.24 µg/mL (≈ 0.902 µM) | MIC (Candida albicans [2]): 1.95 µg/mL (≈ 7.32 µM) | MIC (Candida albicans [3]): 3.9 µg/mL (≈ 14.6 µM) | MIC (Candida albicans [4]): 7.8 µg/mL (≈ 29.3 µM) | MIC (Candida albicans [5]): 3.9 µg/mL (≈ 14.6 µM) | MIC (Candida albicans [6]): 0.98 µg/mL (≈ 3.68 µM) | MIC (Candida albicans [7]): 1.95 µg/mL (≈ 7.32 µM) | MIC (Nakaseomyces glabratus [8]): 7.8 µg/mL (≈ 29.3 µM) | MIC (Pichia kudriavzevii [9]): 1.95 µg/mL (≈ 7.32 µM) | MIC (Nakaseomyces glabratus [10]): 3.9 µg/mL (≈ 14.6 µM) | MIC ([Candida] auris [11]): 1.95 µg/mL (≈ 7.32 µM) | MIC ([Candida] auris [12]): 0.24 µg/mL (≈ 0.902 µM) | MIC (Cryptococcus neoformans): 1.95 µg/mL (≈ 7.32 µM) | MIC (Aspergillus terreus): 1.95 µg/mL (≈ 7.32 µM) | MIC (Aspergillus fumigatus [13]): > 31.3 µg/mL | MIC (Aspergillus flavus): > 31.3 µg/mL | MIC (Aspergillus nidulans): 3.9 µg/mL (≈ 14.6 µM) | MIC (Aspergillus fumigatus [14]): > 31.3 µg/mL | MIC (Aspergillus fumigatus [15]): > 31.3 µg/mL

O=C(NNc1ccc(Cl)cc1)c1cnccn1
MIC ([Candida] auris [16]): 7.8 µg/mL (≈ 31.4 µM) | MIC ([Candida] auris [17]): 15.6 µg/mL (≈ 62.7 µM) | MIC ([Candida] auris [18]): 3.9 µg/mL (≈ 15.7 µM) | MIC ([Candida] auris [19]): 1.95 µg/mL (≈ 7.84 µM) | MIC ([Candida] auris [20]): 31.3 µg/mL (≈ 126 µM) | MIC ([Candida] auris [21]): 7.8 µg/mL (≈ 31.4 µM) | MIC ([Candida] auris [22]): 15.6 µg/mL (≈ 62.7 µM) | MIC ([Candida] auris [23]): 7.8 µg/mL (≈ 31.4 µM) | MIC ([Candida] auris [24]): 7.8 µg/mL (≈ 31.4 µM) | MIC ([Candida] auris [25]): 3.9 µg/mL (≈ 15.7 µM) | MIC (Candida duobushaemulonii [26]): 1.95 µg/mL (≈ 7.84 µM) | MIC (Candida duobushaemulonii [27]): 1.95 µg/mL (≈ 7.84 µM) | MIC ([Candida] haemuloni [28]): 1.95 µg/mL (≈ 7.84 µM) | MIC (Candida duobushaemulonii [29]): 1.95 µg/mL (≈ 7.84 µM) | MIC ([Candida] haemuloni [30]): 3.9 µg/mL (≈ 15.7 µM) | MIC (Kodamaea ohmeri): 1.95 µg/mL (≈ 7.84 µM) | MIC (Pichia kudriavzevii [31]): 3.9 µg/mL (≈ 15.7 µM) | MIC (Clavispora lusitaniae): 3.9 µg/mL (≈ 15.7 µM) | MIC (Saccharomyces cerevisiae [32]): 3.9 µg/mL (≈ 15.7 µM) | MIC (Saccharomyces cerevisiae [33]): 3.9 µg/mL (≈ 15.7 µM)

O=C(NNc1cccc(F)c1)c1ccc(Br)cn1
MIC (Candida albicans [1]): 0.49 µg/mL (≈ 1.58 µM) | MIC (Candida albicans [2]): 0.49 µg/mL (≈ 1.58 µM) | MIC (Candida albicans [3]): 1.95 µg/mL (≈ 6.29 µM) | MIC (Candida albicans [4]): 3.9 µg/mL (≈ 12.6 µM) | MIC (Candida albicans [5]): 3.9 µg/mL (≈ 12.6 µM) | MIC (Candida albicans [6]): 3.9 µg/mL (≈ 12.6 µM) | MIC (Candida albicans [7]): 0.98 µg/mL (≈ 3.16 µM) | MIC (Nakaseomyces glabratus [8]): > 31.3 µg/mL | MIC (Pichia kudriavzevii [9]): 0.24 µg/mL (≈ 0.774 µM) | MIC (Nakaseomyces glabratus [10]): 7.8 µg/mL (≈ 25.2 µM) | MIC ([Candida] auris [11]): 1.95 µg/mL (≈ 6.29 µM) | MIC ([Candida] auris [12]): 1.95 µg/mL (≈ 6.29 µM) | MIC (Cryptococcus neoformans): 0.06 µg/mL (≈ 0.193 µM) | MIC (Aspergillus terreus): 0.98 µg/mL (≈ 3.16 µM) | MIC (Aspergillus fumigatus [13]): > 31.3 µg/mL | MIC (Aspergillus flavus): 15.6 µg/mL (≈ 50.3 µM) | MIC (Aspergillus nidulans): 1.95 µg/mL (≈ 6.29 µM) | MIC (Aspergillus fumigatus [14]): > 31.3 µg/mL | MIC (Aspergillus fumigatus [15]): > 31.3 µg/mL

COc1ccc(NNC(=O)c2ccc(F)cc2F)cc1
MIC (Candida albicans [1]): 0.98 µg/mL (≈ 3.52 µM) | MIC (Candida albicans [2]): 1.95 µg/mL (≈ 7.01 µM) | MIC (Candida albicans [3]): 1.95 µg/mL (≈ 7.01 µM) | MIC (Candida albicans [4]): 1.95 µg/mL (≈ 7.01 µM) | MIC (Candida albicans [5]): 1.95 µg/mL (≈ 7.01 µM) | MIC (Candida albicans [6]): 1.95 µg/mL (≈ 7.01 µM) | MIC (Candida albicans [7]): 1.95 µg/mL (≈ 7.01 µM) | MIC (Nakaseomyces glabratus [8]): 3.9 µg/mL (≈ 14 µM) | MIC (Pichia kudriavzevii [9]): 0.98 µg/mL (≈ 3.52 µM) | MIC (Nakaseomyces glabratus [10]): 7.8 µg/mL (≈ 28 µM) | MIC ([Candida] auris [11]): 1.95 µg/mL (≈ 7.01 µM) | MIC ([Candida] auris [12]): 1.95 µg/mL (≈ 7.01 µM) | MIC (Cryptococcus neoformans): 0.98 µg/mL (≈ 3.52 µM) | MIC (Aspergillus terreus): 31.3 µg/mL (≈ 112 µM) | MIC (Aspergillus fumigatus [13]): > 31.3 µg/mL | MIC (Aspergillus flavus): > 31.3 µg/mL | MIC (Aspergillus nidulans): 1.95 µg/mL (≈ 7.01 µM) | MIC (Aspergillus fumigatus [14]): > 31.3 µg/mL | MIC (Aspergillus fumigatus [15]): > 31.3 µg/mL
